# In paper PMC7699308 (Biochemistry, 2020):
# Bridges are numbered along the chain shown (N, C = ends). Where no end group is shown, it is not given here.
# Experiments:
# [1] = Thioflavin T kinetic assay of amyloid formation; type: physicochemical; settings: 16 μM peptide, 32 μM ThT, pH 7.4, 25°C, one week (seven days)
# In short: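 HFIP peptide stocks, quantified by A280, were lyophilized 24 hrs and resuspended in 10 mM phosphate, 140 mM KCl, pH 7.4, with 32 μM thioflavin T. Peptide was 16 μM in the main assays and 100 μM in the supplementary set. Run at 25°C without shaking, triplicate wells. Fluorescence read at ex 450/em 485 nm every ten minutes. T50 is the time to half-maximal ThT fluorescence.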
# [2] = Cytotoxicity dose response, statements of the text not split by assay; type: cell-based; settings: rat
# [3] = Ion mobility mass spectrometry, collision cross sections; type: physicochemical; settings: for CCS, 1^+2 ion: charge +2, 100 mM ammonium acetate pH 7.5
# In short: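 Lyophilized peptide dissolved in DMSO at 3.2 mM, held 24 hrs at room temperature, then diluted 100-fold in 100 mM ammonium acetate pH 7.5 and directly infused for ion-mobility MS. m/z 350-5000 calibrated with cesium iodide. CCS calibrated daily with polyethylene oxide and tryptic cytochrome c peptides. TWCCS N2→He derived from reduced mobilities in nitrogen using helium calibrant values. Triplicate runs on different days.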
# [4] = monomer, TWCCS N2→He, triplicate on different days
Molecule,Increase in ThT fluorescence over the time course of the study [1],EC50 at 24 h [2] [µM],"CCS, 2^+4 ion ([3]; dimer, charge +4, triplicate on different days) [Å^2]","CCS, 2^+5 ion, second conformation ([3]; dimer, charge +5, lower line of the two conformations, triplicate) [Å^2]","CCS, 1^+2 ion [3, 4] [Å^2]","CCS, 1^+3 ion ([3]; monomer, charge +3, TWCCS N2→He, triplicate on different days) [Å^2]","CCS, 1^+4 ion, second (compact) conformation ([3]; monomer, charge +4, lower line of the two conformations, triplicate) [Å^2]"
"CC[C@H](C)[C@H](NC(=O)[C@H](C)NC(=O)CNC(=O)[C@H](Cc1ccccc1)NC(=O)[C@H](CC(N)=O)NC(=O)[C@H](CC(N)=O)NC(=O)[C@H](CO)NC(=O)[C@H](CO)NC(=O)[C@H](Cc1c[nH]cn1)NC(=O)[C@@H](NC(=O)[C@H](CC(C)C)NC(=O)[C@H](Cc1ccccc1)NC(=O)[C@H](CC(N)=O)NC(=O)[C@H](C)NC(=O)[C@H](CC(C)C)NC(=O)[C@H](CCCNC(=N)N)NC(=O)[C@H](CCC(N)=O)NC(=O)[C@@H](NC(=O)[C@H](C)NC(=O)[C@@H]1CSSC[C@H](NC(=O)[C@@H](N)CCCCN)C(=O)N[C@@H](CC(N)=O)C(=O)N[C@@H]([C@@H](C)O)C(=O)N[C@@H](C)C(=O)N[C@@H]([C@@H](C)O)C(=O)N1)[C@@H](C)O)C(C)C)C(=O)N[C@@H](CC(C)C)C(=O)N[C@@H](CO)C(=O)N[C@@H](CO)C(=O)N[C@H](C(=O)N[C@@H](CC(N)=O)C(=O)N[C@H](C(=O)NCC(=O)N[C@@H](CO)C(=O)N[C@@H](CC(N)=O)C(=O)N[C@H](C(=O)N[C@@H](Cc1ccc(O)cc1)C(N)=O)[C@@H](C)O)C(C)C)[C@@H](C)O [hIAPP, human islet amyloid polypeptide]",showed an increase in ThT fluorescence,27 to 48.1,864.0 ± 9.9,863.0 ± 21.1,544.7 ± 4.6,551.1 ± 8.1,552.9 ± 12.2
"IAPPA25P S28P: an A25P S28P analog of IAPP (KCNTATCATQRLANFLVHSSNNFGPILPSTNVGSNTY; disulfide 2-7; not fully specified (C-terminus); ends not checked; UniProt P10997 34-70, looked up, variant A25P S28P)",showed no increase in ThT fluorescence,,,,550.5 ± 3.8,,
